Measurements taken from ChEMBL document CHEMBL1914438, “Synthesis and biological activity of novel N-cycloalkyl-(cycloalkylaryl)-2-[(3-R-2-oxo-2H-[1,2,4]triazino[2,3-c]quinazoline-6-yl)thio]acetamides” (2011).

Legend:
Format in all cases: functional
[1] = Cytotoxicity against human NCI60 cells assessed as cell growth at 10^-5 M after 48 hrs by SRB assay; settings: NCI60, 48 h, read-out: Activity
Summary of the method: (§1)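 NCI human tumor cell line panel from nine cancer types. Each line was inoculated and preincubated 24–48 h, then exposed to a single concentration (10^-5 M) for 48 h. Growth was read by sulforhodamine B protein staining, measured spectrophotometrically. Value reported as percent growth of treated cells relative to untreated controls.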

786-0 [2] = assay: Cytotoxicity against human 786-0 cells assessed as cell growth at 10^-5 M after 48 hrs by SRB assay; settings: 786-0, 48 h, read-out: Activity
Summary of the method: (§2)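 NCI 60-cell-line one-dose primary screen: cells inoculated and preincubated 24–48 h, then test agent added at a single 10^-5 M concentration for a further 48 h. Endpoint is sulforhodamine B protein staining read spectrophotometrically. Reported as percent growth relative to untreated control cells.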

ACHN [3] = assay: Cytotoxicity against human ACHN cells assessed as cell growth at 10^-5 M after 48 hrs by SRB assay; settings: read-out: Activity; summary of the method: as §2
RXF 393 = assay: Cytotoxicity against human RXF393 cells assessed as cell growth at 10^-5 M after 48 hrs by SRB assay; settings: RXF 393, 48 h, read-out: Activity; summary of the method: as §1
TK-10 = assay: Cytotoxicity against human TK10 cells assessed as cell growth at 10^-5 M after 48 hrs by SRB assay; settings: TK-10, 48 h, read-out: Activity; summary of the method: as §1
[4] = Cytotoxicity against human Hs 578T cells assessed as cell growth at 10^-5 M after 48 hrs by SRB assay; settings: read-out: Activity; summary of the method: as §2
CCRF-CEM = assay: Growth inhibition of human CCRF-CEM cells after 48 hrs by SRB assay
Summary of the method: (§3)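 NCI panel of about 60 human tumor lines, 48 h continuous exposure at five 10-fold dilutions from 10^-4 to 10^-8 M. SRB protein staining was read as absorbance at time zero, in untreated controls and at each concentration. GI50 is the concentration giving 50% lower net protein increase than controls. TGI is where Ti = Tz, and LC50 is 50% protein loss versus start.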

MOLT-4 = assay: Growth inhibition of human MOLT4 cells after 48 hrs by SRB assay; settings: MOLT-4, 48 h; summary of the method: as §3
SR = assay: Growth inhibition of human SR cells after 48 hrs by SRB assay
Summary of the method: (§4)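 NCI 60-cell-line human tumor panel. Cells were inoculated and preincubated for 24–48 h, then exposed continuously to compound for 48 h. Primary screen used a single 10^-5 M concentration. Growth was measured by sulforhodamine B protein staining, read spectrophotometrically, and reported as percent growth versus untreated controls. Selected compounds were also run at five 10-fold dilutions (10^-4 to 10^-8 M) to derive GI50 from time-zero-corrected absorbances.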

EKVX = assay: Growth inhibition of human EKVX cells after 48 hrs by SRB assay; summary of the method: as §3
NCI-H522 = assay: Growth inhibition of human NCI-H522 cells after 48 hrs by SRB assay; settings: NCI-H522, 48 h; summary of the method: as §3
SNB-19 [5] = assay: Growth inhibition of human SNB19 cells after 48 hrs by SRB assay; settings: SNB-19, 48 h; summary of the method: as §4
UACC-62 = assay: Growth inhibition of human UACC62 cells after 48 hrs by SRB assay; settings: UACC-62, 48 h; summary of the method: as §4
786-0 [6] = assay: Growth inhibition of human 786-0 cells after 48 hrs by SRB assay; settings: 786-0, 48 h; summary of the method: as §3
ACHN [7] = assay: Growth inhibition of human ACHN cells after 48 hrs by SRB assay; summary of the method: as §3
Escherichia coli = assay: Antibacterial activity against Escherichia coli assessed as zone of inhibition at 0.5 mg/mL after 24 hrs by stiff-plate agar-diffusion method; settings: read-out: DIZ
Mycobacterium = assay: Antibacterial activity against Mycobacterium luteum assessed as zone of inhibition at 0.1 mg/mL after 24 hrs by stiff-plate agar-diffusion method; settings: read-out: DIZ
Yamadazyma tenuis = assay: Antifungal activity against Candida tenuis assessed as zone of inhibition at 0.1 mg/mL after 48 to 72 hrs by stiff-plate agar-diffusion method; settings: read-out: DIZ
SNB-75 = assay: Cytotoxicity against human SNB75 cells assessed as cell growth at 10^-5 M after 48 hrs by SRB assay; settings: SNB-75, 48 h, read-out: Activity; summary of the method: as §1
UACC-257 = assay: Cytotoxicity against human UACC257 cells assessed as cell growth at 10^-5 M after 48 hrs by SRB assay; settings: UACC-257, 48 h, read-out: Activity; summary of the method: as §1
SF-295 = assay: Cytotoxicity against human SF295 cells assessed as cell growth at 10^-5 M after 48 hrs by SRB assay; settings: SF-295, 48 h, read-out: Activity; summary of the method: as §1
MDA-MB-231 = assay: Cytotoxicity against human MDA-MB-231 cells assessed as cell growth at 10^-5 M after 48 hrs by SRB assay; settings: MDA-MB-231, 48 h, read-out: Activity; summary of the method: as §2
NCI-H322M = assay: Cytotoxicity against human NCI-H322M cells assessed as cell growth at 10^-5 M after 48 hrs by SRB assay; settings: read-out: Activity; summary of the method: as §1
HCT-116 = assay: Cytotoxicity against human HCT116 cells assessed as cell growth at 10^-5 M after 48 hrs by SRB assay; settings: HCT-116, 48 h, read-out: Activity; summary of the method: as §2
SNB-19 [8] = assay: Cytotoxicity against human SNB19 cells assessed as cell growth at 10^-5 M after 48 hrs by SRB assay; settings: SNB-19, 48 h, read-out: Activity; summary of the method: as §1
OVCAR-4 = assay: Cytotoxicity against human OVCAR4 cells assessed as cell growth at 10^-5 M after 48 hrs by SRB assay; settings: OVCAR-4, 48 h, read-out: Activity; summary of the method: as §1
NCI-H23 = assay: Cytotoxicity against human NCI-H23 cells assessed as cell growth at 10^-5 M after 48 hrs by SRB assay; settings: NCI-H23, 48 h, read-out: Activity; summary of the method: as §1
SK-MEL-2 = assay: Cytotoxicity against human SK-MEL-2 cells assessed as cell growth at 10^-5 M after 48 hrs by SRB assay; settings: SK-MEL-2, 48 h, read-out: Activity; summary of the method: as §1
[9] = system: Photobacterium leiognathi; assay: Antibacterial activity against Photobacterium leiognathi Sh1 assessed as inhibition of bacterial luminescence at 0.025 mg/mL after 10 mins by bioluminometry-based acute action test; parameters: scale not given: the % may be the effect or the level left
Summary of the method: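 Marine P. leiognathi Sh1 (Azov Sea shrimp isolate) diluted in chloride solution to 10^5 cells/mL; compounds suspended in DMSO mixed with 1 mL bacterial suspension. Acute test: 10 min at 25 °C, then bioluminescence measured by bioluminometer as % of compound-free control. Tetracycline reference.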

[10] = read-out: pLC50 (the source's name) (converted)

Compound: CCC1C2CCC(C2)C1NC(=O)CSc1nc2ccccc2c2nc(=O)c(-c3ccc(OC)cc3)nn12 (configuration not stated)
- growth at 10 µM [1]: 73.7%
- growth at 10 µM (786-0 [2]): 77.7%
- growth at 10 µM (ACHN [3]): -17.1%
- growth at 10 µM (RXF 393): 9.46%
- growth at 10 µM (TK-10): 13.8%
- growth at 10 µM [4]: -9.67%
- GI50 (CCRF-CEM): 2 µM
- CC50 (CCRF-CEM; [10]): > 50.1 µM
- TGI (CCRF-CEM; read-out: pTGI): > 50.1 µM
- GI50 (MOLT-4): 1.62 µM
- CC50 (MOLT-4; [10]): > 50.1 µM
- TGI (MOLT-4; read-out: pTGI): > 50.1 µM
- GI50 (SR): 1.35 µM
- CC50 (SR; [10]): > 50.1 µM
- TGI (SR; read-out: pTGI (converted)): 7.41 µM
- GI50 (EKVX): 1.95 µM
- CC50 (EKVX; [10]): > 50.1 µM
- TGI (EKVX; read-out: pTGI): > 50.1 µM
- GI50 (NCI-H522): 1.35 µM
- CC50 (NCI-H522; [10]): 38.9 µM
- TGI (NCI-H522; read-out: pTGI (converted)): 7.94 µM
- GI50 (SNB-19 [5]): 3.47 µM
- CC50 (SNB-19 [5]; [10]): > 50.1 µM
- TGI (SNB-19 [5]; read-out: pTGI (converted)): 22.4 µM
- GI50 (UACC-62): 3.55 µM
- CC50 (UACC-62; [10]): > 50.1 µM
- TGI (UACC-62; read-out: pTGI (converted)): 26.3 µM
- GI50 (786-0 [6]): 3.02 µM
- CC50 (786-0 [6]; [10]): > 50.1 µM
- TGI (786-0 [6]; read-out: pTGI (converted)): 15.8 µM
- GI50 (ACHN [7]): 1.91 µM
- CC50 (ACHN [7]; [10]): > 50.1 µM
- TGI (ACHN [7]; read-out: pTGI): > 50.1 µM
- zone of inhibition at 500 µg/mL (Escherichia coli): 0 mm
- zone of inhibition at 100 µg/mL (Mycobacterium): 0 mm
- zone of inhibition at 100 µg/mL (Yamadazyma tenuis): 0 mm
- growth at 10 µM (SNB-75): 4.94%
- growth at 10 µM (UACC-257): 55.6%
- growth at 10 µM (SF-295): 69.9%
- growth at 10 µM (MDA-MB-231): 22.5%
- growth at 10 µM (NCI-H322M): 65.6%
- growth at 10 µM (HCT-116): 64.3%
- growth at 10 µM (SNB-19 [8]): 39.8%
- growth at 10 µM (OVCAR-4): -58.5%
- growth at 10 µM (NCI-H23): 62.8%
- growth at 10 µM (SK-MEL-2): 56.5%
- Activity [9]: 38.5%
